Data set [1] deals with T1, Ac-AChBP (Aplysia californica, UniProt Q8WSF8).
T1 sequence (Q8WSF8 20-236): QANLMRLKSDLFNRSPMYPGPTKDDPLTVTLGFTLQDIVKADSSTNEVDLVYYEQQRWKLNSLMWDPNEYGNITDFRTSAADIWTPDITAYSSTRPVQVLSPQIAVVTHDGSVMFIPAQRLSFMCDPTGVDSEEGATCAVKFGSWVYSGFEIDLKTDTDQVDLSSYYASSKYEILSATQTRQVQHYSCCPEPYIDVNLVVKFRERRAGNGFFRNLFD
Kind of data set: affinity by tryptophan fluorescence quenching. The format is binding. The essentials:
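Untagged wild-type Ac-AChBP, purified from Sf21 insect cells, at 1 μM in binding sites, equilibrated with a dilution series of test compound for 1 h. Tryptophan fluorescence read on a plate reader: excitation 280 nm, emission 340 nm (slit 8 nm). Data normalised and pKi obtained by fitting a sigmoidal dose–response curve.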

The target in data set [2] is T1, Ac-AChBP. Kind of data set: titration of AO with Ac-AChBP by AO fluorescence quenching. The format is binding. Particulars: AO 100 μM titrated with Ac-AChBP, absence of nicotine. The essentials:
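Test compound at 100 μM was titrated with increasing Ac-AChBP. Its own fluorescence was monitored with excitation at 495 nm and emission at 525 nm (slit 10 nm). A competition arm, where indicated, included 1 mM nicotine.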

The target in data set [3] is T1, Ac-AChBP. Kind of data set: isothermal titration calorimetry. The format is binding. Particulars: 25°, PBS. The essentials: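 The protein was dialysed into PBS and the test compound was dissolved in the same buffer. Titrations ran on a VP-ITC microcalorimeter at 25°. Heat of dilution from ligand titrated into buffer alone was subtracted as background. Data were fitted by non-linear least squares to a one-set-of-sites model.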

Another data set has as its target human α7 nAChRs (Homo sapiens, UniProt P36544). Kind of data set: electrophysiology on Xenopus oocytes expressing human α7 nAChR. Type of data set: cell-based.
The next data set can be described thus: solubility. Type of data set: physicochemical. Particulars: in words.
The target of data set [4] is T1, Ac-AChBP. Kind of data set: biochemical. Type of data set: binding.
Another data set addresses human α7 nAChR (Homo sapiens, UniProt P36544). Kind of data set: radioligand displacement. Type of data set: binding. A digest of the protocol:
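SH-SY5Y neuroblastoma cells expressing human α7 nAChR were washed three times, stored as frozen pellets at −80 °C, then resuspended in ice-cold buffer and sonicated. Incubation used PBS/20 mM Tris pH 7.4/0.05% Tween, test compound at 10−3–10−11 M and [3H]MLA at 2 nM final, for 1.5 h at room temperature with shaking and protected from light. Bound label was collected on PEI-pretreated GF/C filters, washed with ice-cold 50 mM Tris pH 7.4 and counted. Curves were fitted by non-linear least squares; mean±s.e.m. of ≥3 independent experiments.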

Another data set concerns the target T2, Ac-AChBP Y186A (Aplysia californica, UniProt Q8WSF8, Y205A).
T2 sequence (Q8WSF8 20-236 Y205A): T1 sequence (Q8WSF8 20-236) with Y186A
Kind of data set: radioligand displacement on mutant Ac-AChBP Y186A. The format is binding. Particulars: Y186 mutated to alanine.

The target in the next data set is T3, Ac-AChBP Y193A (Aplysia californica, UniProt Q8WSF8, Y212A).
T3 sequence (Q8WSF8 20-236 Y212A): T1 sequence (Q8WSF8 20-236) with Y193A
Kind of data set: radioligand displacement on mutant Ac-AChBP Y193A. The format is binding. Particulars: Y193 mutated to alanine.

Data set [5] addresses T1, Ac-AChBP. Kind of data set: equilibrium titration of binding sites by tryptophan fluorescence quenching. Particulars: Ac-AChBP 20 μM binding sites. A digest of the protocol: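 Ac-AChBP (20 μM in binding sites) was titrated with rising test compound until quenching fell below 8%. Tryptophan emission was read at 340 nm with excitation at 280 nm. Stoichiometry came from a straight line fitted through the average of the plateau points.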

The structures appear in SMILES notation. Where a chain is given by its changes, count along the chain named.

Chain of human α7 nAChR (P36544 23-502): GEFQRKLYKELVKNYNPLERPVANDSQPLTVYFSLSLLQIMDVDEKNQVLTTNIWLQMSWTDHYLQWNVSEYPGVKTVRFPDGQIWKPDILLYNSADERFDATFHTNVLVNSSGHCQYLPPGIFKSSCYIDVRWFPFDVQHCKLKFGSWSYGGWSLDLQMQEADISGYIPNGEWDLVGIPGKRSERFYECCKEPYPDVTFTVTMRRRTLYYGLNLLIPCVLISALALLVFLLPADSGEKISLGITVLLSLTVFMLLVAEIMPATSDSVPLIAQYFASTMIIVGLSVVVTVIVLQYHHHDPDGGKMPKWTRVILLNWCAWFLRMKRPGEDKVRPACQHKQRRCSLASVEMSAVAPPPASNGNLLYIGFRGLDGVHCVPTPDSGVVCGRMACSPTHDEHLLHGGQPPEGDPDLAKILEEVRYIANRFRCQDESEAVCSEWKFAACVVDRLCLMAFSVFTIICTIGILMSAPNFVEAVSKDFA
Chain of human α7 nAChRs (P36544 23-502): as above

Consider `CN(C)c1ccc2cc3ccc(N(C)C)cc3nc2c1` [AO, acridine orange], for which the affinity on Ac-AChBP [1], expressed as Ki, was 1580 nM. Also, the “stoichiometric ratio at which Ac-AChBP quenched AO fluorescence” value at Ac-AChBP [2] came out at 0.3. In addition, the “stoichiometric ratio (n) by ITC” value on Ac-AChBP [3] (0.5 mM ligand into 20 μM Ac-AChBP) is reported as 3–4. Further, the Kd (usually the constant that tells how readily two partners part at equilibrium) at Ac-AChBP [3] (Kd by ITC) is 1860 nM. The half-maximal inhibitory concentration (IC50) – broadly, the point on the concentration scale where inhibition reaches its midpoint – against human α7 nAChRs was found to be 7.3 µM. Also, the solubility entry in “solubility” was “highly soluble”.

For `Cc1cc(C)nc(C(=N)Nc2nc(-c3ccccn3)cc3ccccc23)n1` [VUF9432, 4,6-dimethyl-N-(3-(pyridin-2-yl)isoquinoline-1-yl)-pyrimidine-2-carboximidamide], on Ac-AChBP [4], the Ki – broadly, the equilibrium dissociation constant of an inhibitor or competing ligand from its target – was 11 µM. Moreover, at human α7 nAChR ([3H]MLA displacement, radioligand not fully displaced), the “pKi for α7 nAChR” value is recorded as “around five”. On human α7 nAChR (highest concentration tested), the “displacement of [3H]MLA at the highest concentration tested” value is given as “not fully displaced”. For the same compound, the “affinity for Ac-AChBP Y186A mutant” value on Ac-AChBP Y186A was “loss of affinity”. For the same compound, at Ac-AChBP Y193A, the “affinity for Ac-AChBP Y193A mutant” value was “loss of affinity”. Moreover, the “stoichiometric ratio ligand/AChBP (ligands per protomer/binding site)” value at Ac-AChBP [5] was “three”. Besides, the “effect on α7 nAChR expressed in oocytes” value at human α7 nAChRs (data not shown) was “did not observe any effect”. In addition, in “solubility”, the solubility entry is on record as “not very soluble”.

As for `Nc1nc(-c2ccccn2)cc2ccccc12` [compound 2, 1-Amino-3-(2-pyridyl)isoquinoline], at Ac-AChBP [5], the “stoichiometric ratio ligand/AChBP (ligands per protomer/binding site)” value is reported as “multiple copies”.

Turning to `Nc1nc(-c2cccnc2)cc2ccccc12` [compound 3, 1-Amino-3-(3-pyridyl)isoquinoline], the “stoichiometric ratio ligand/AChBP (ligands per protomer/binding site)” value on Ac-AChBP [5] is reported as “multiple copies”.
